According to the EternaBench riboswitch data:

System: MS2 coat protein
Test: apparent Kd, MS2 coat protein; higher = weaker binding; RNA-MaP array; FMN 200 µM where present
How it was run: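 The apparent Kd comes from binding curves fitted cluster by cluster, filtered, and summarised as a median. Those curves followed SNAP-549-labelled MS2 coat protein from 0.7 or 1.5 nM, doubling to 3 µM, on Illumina sequencing-chip clusters where stalled E. coli RNA polymerase had transcribed the designs, without and then with constant ligand. The buffer was 100 mM Tris-HCl pH 7.5, 80 mM KCl, 4 mM MgCl2, BSA, DTT, yeast tRNA and Tween-20, and green signal was normalised to red-channel RNA signal and control-cluster median Fmax.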

[1] = designed as: OFF switch for flavin mononucleotide, no ligand
[2] = ligand present: flavin mononucleotide, designed as: OFF switch for flavin mononucleotide
[3] = designed as: ON switch for flavin mononucleotide, no ligand
[4] = ligand present: flavin mononucleotide, designed as: ON switch for flavin mononucleotide

Sequence | apparent Kd [1] | apparent Kd [2] | apparent Kd [3] | apparent Kd [4]
ACAUGAGGAUCACCCAUGUAAUGAUGGGUACUAUAUUAUUCGUAGGAUAUCGUUGUUAGUUUGUUCGAGAAGGACGUUUGCCUU | 1220 nM | 1200 nM | – | –
GGUUAGGACAGAGGAUAUACGUGCUAGAGAUACUAGCAAAAUUUCCUCACAUGAGGAUCACCCAUGUAGAAGGCUGUCCUAUCG | 16.4 nM | 434 nM | – | –
CCUCAGUAAGGAUAUCAGCUUAUGGAGGUGGUAAUGAGAGCUGAGAAGGUACAUGAGGAUCACCCAUGUUAGUU | 57 nM | 102 nM | – | –
GGUCCAUCAUGAGGAUAUGGCACCUUAUUGGUGCCAGAAGGCAUGUCUAUAGACAUGAGGAUCACCCAUGUAAUAAAGUGGACC | – | – | 922 nM | 49.3 nM
AUUUCCAGAGGAUAUGCGAGGGUGUACCUCUAACAGCGCAAACAUGAGGAUCACCCAUGUAGAAGGCUGAUCAU | 56.5 nM | 54.8 nM | – | –
AUAUCUAUAUCAGGAUAUGGACAGGCCUGUCCGUAUUGAGACAGUAACAUGAGGAUCACCCAUGUCCAGAAGGGAUCGAUGUAU | 48 nM | 40.2 nM | – | –
GUUGGGUGUCAUGUCGCACAUGAGGAUCACCCAUGUAGGAGGUAGGAUAUCCACGAGAAACGAGAGGAGAAGGGCCAUUAGCGU | 19.2 nM | 23 nM | – | –
GCACUGGAUGUAGGAUAUCAGGACGAUAAGUCCUGAGAAGGACAUGAGGAUCACCCAUGUGAUAAAACCAGUGCAAAUAAUAUA | 18.5 nM | 109 nM | – | –
AAGACAUGAGGAUCACCCAUGUAAAGACCGGUCGAUCAAUGUGAGGAUAUACGAUAAUUGAUAGGGUAGAAGGCACUGGGUUGA | – | – | 264 nM | 151 nM
AAAAAACAAGGAUAUACGCACGAGGAUUGUCUUAAUUUUUGACAUGAGGAUCACCCAUGUAGAAGGUGUUAAAA | 75.7 nM | 79.2 nM | – | –
AAACAGGGAGGAUAUACAUAGAUCGUCUAACCUAAUUGGUCACAUGAGGAUCACCCAUGUAGAAGGCCCUUAGG | 24.6 nM | 144 nM | – | –
CGAUAAAGCUGAGGAUAUGAGAAUAGAAAGAAAUCAGAAGGCAGACAUGAGGAUCACCCAUGUGAGUUCUCGAGAUUACAUGGU | 250 nM | 529 nM | – | –
CGAUAUAACUCAGGAUAUCGGCAUGGGUAGAUUACAUGAGGAUCACCCAUGUGCAUGUCCCGGCACGAGAAGGGAGUAACGCAU | – | – | 290 nM | 47.8 nM
GGAUAGGACAGAGGAUAUACGUUCUAGAGAUACUAGCAAAAUUUCCUCACAUGAGGAUCACCCAUGUAGAAGGCUGUCCUAUCG | 15.1 nM | 282 nM | – | –
AAUAGCUAAGGAUAUACAUGAGGAUCACCCAUGUAAAACACUACUUGGAACCGCCUCGGUAGAAGGUAGAAAAU | – | 22.3 nM | – | –
GACUUGUUAGGAUAUCUUACAUUUGCAUCAUAGCAACCAUUGGAGAAGGGACAUGAGGAUCACCCAUGUUUGGA | 31.6 nM | 31 nM | – | –
GCCAUGCUGGUGACGGAUAACACAUGAGGAUCACCCAUGUACAGAAGGCGGAAUUAGCGUAGGACCGAGGAUAUGUACGUGAGG | 89.5 nM | 26.4 nM | – | –
UGUCGGAGCAGAGGAUAUUACAUGAGGAUCACCCAUGUAUGAACCAAUAGCUGGAAACAGCACUGUAAGAAGGCUGCUCCGACA | 8.67 nM | 96.2 nM | – | –
UUAUUUUUACAGAAGGUUUAAUAAUAUGUAUGAGAAGGAUAUGUAACAUGAGGAUCACCCAUGUUUUAUUUAUAUGAGGUUCGU | 15.3 nM | 12.5 nM | – | –
CUACCUUAUGAGAAGGCGGUCAUGAAACAUGAUCGAGGAUAUCAUGUAAACAUGAGGAUCACCCAUGUAUGGGUAUUAUGGUAA | – | – | 226 nM | 28.8 nM
ACAUACUAUCGAGGAUAUCGGUAAGAAAAGUUACGAGAAGGCGAUUAUAAAUUUAUAUUAUUAUACAUGAGGAUCACCCAUGUA | – | – | 20.9 nM | 21.3 nM
GGAUGACAAAGUCAUCCUUAACGAACAUGAGGAUCACCCAUGUAGGAUAUGGAACUCAAAGAGUUCCAGAAGGACAUGUGCCUU | 33.7 nM | 213 nM | – | –
GCCGAAGGACCCUGACGGGUCGGCUAGGAUAUACAUGAGGAUCACCCAUGUGCGGUUAUUCACGAGUAGAAGGAGCCUCGGCAA | 101 nM | 80.9 nM | – | –
GUAGCACAAACAAAUGUAACAUGAGGAUCACCCAUGUGUUAUGAGGAUAUGGAUGUGAAGUUAAUCCAGAAGGCAUUAUGCUAA | – | – | 17.2 nM | 15.1 nM
CUGCCGUAGGAGAAGGACGGCGGGUUAUUUUUGUACAUGAGGAUCACCCAUGUAGGAUAUCCUACGUCAGGCGACCUACUACAG | 33 nM | 34.5 nM | – | –
UUUUUAUGAGAGAAGGAGGACUUCAUGAGGAUCACCCAUGUGUUAGUACUUAGGAUAUUUAAUAACAUGAGGAUCACCCAUGUC | – | – | 51.1 nM | 48.6 nM
AUUGAUAGCACAGGAUAUUGAGAUUUGAAUUGACAAGAAGGGUGUACAUGAGGAUCACCCAUGUAAUGGCUGCCUCGUUGAUUA | 57.8 nM | 132 nM | – | –
AUACCACGAGGAUAUCGUCUAUUUUACAUGAGGAUCACCCAUGUUAUCUUUGUUUUGUUUCGAGAAGGCGUGUUUU | 25.1 nM | 17.1 nM | – | –

Sequence | apparent Kd [1] | apparent Kd [2] | apparent Kd [3] | apparent Kd [4]
AUAUUUAUUUAGAAGGACAUGAGGAUCACCCAUGUCGCUGGGCGCGGGAAACCGUGCCCGGCCAUGUAGGAUAUAGGUAGAUAU | 14.2 nM | 12.2 nM | – | –
CAGGAUAGAGGAUAUACAUAGAUACAGAUUCAUGUGGUCCUACAUGAGGAUCACCCAUGUAGAAGGCUAUCCUG | 166 nM | 30 nM | – | –
AUAUAGUCAGGAUAUCGAAGUGAGUGUUGGUUUGUAAGGUACGAGAAGGGACAUGAGGAUCACCCAUGUAGGAA | 40.3 nM | 38.8 nM | – | –
GUGAAGAUAGCAGGAUAUUUAUUUCCUACAUGAGGAUCACCCAUGUAGGUGAUCAGCCGAGUAAAGGAGAAGGGCUAUCUUUAC | – | – | 30.9 nM | 21.3 nM
GAAUUACAUGAGGAUCACCCAUGUGAGGAUAUCGAUGUAACUAGCAGCGUGCGGGACUCGAGAAGGCACUUGGA | 39.1 nM | 67.5 nM | – | –
CUGAAGUCAGGAUAUCGUUAAUUUAGUUGUUUGUAUUAGUUCGAGAAGGGACAUGAGGAUCACCCAUGUAAGUU | 33.6 nM | 51.3 nM | – | –
UGUCAGAGCAGAGGAUAUUACAUGAGGAUCACCCAUGUAUGAACCAAUAGCUGGAAACAGCAAUGUAAGAAGGCUGCUCCGACA | 11.9 nM | 130 nM | – | –
AUGGACGUCGUAGGAUAUGUAGGAUUCUCCUACAUGAGGAUCACCCAUGUUGACAUGGAGGACGGACAGAAGGACGGUGUCCAU | – | – | 13.2 nM | 5.31 nM
UGGUACUAGAGAGGAUAUGGGAAGAUACAUGAGGAUCACCCAUGUUUAAGAAUGCCGAGAGGCAACUAGAAGGCCCUAGUACCU | – | – | 490 nM | 31.5 nM
GGUGGCGUGAUAACGCUAGAUAUAACAUGAGGAUCACCCAUGUAGGAUAUCCUGCCGAGAGGGCGGGAGAAGGACAACCAAUGG | 41.9 nM | 41.8 nM | – | –
CUCUUAGCAGGAUAUACAUUAUCCCAGUCAUGGUCGGCGACACAUGAGGAUCACCCAUGUAGAAGGGCUAUGAG | 23.4 nM | 52.8 nM | – | –
GCCUCAUAGUAGAAGGGACUUAGACAGUAAAGCAAAUAGAGGAAUUAACAUGAGGAUCACCCAUGUCAGGAUAUACUAAGAGGC | 11.3 nM | 12.1 nM | – | –
GCACAUGAGGAUCACCCAUGUCGGGAGGAUAUCUAGGCUGGGCGAUGCUAGGGCGGCCUCUGCUUAGAGAAGGCCCAUAAAAUC | – | – | 197 nM | 33.4 nM
AAUAUGAGCUGGUUUAAACUCAAAACAUGAGGAUCACCCAUGUAGGAUAUCAGCACGAUAAGUGCUGAGAAGGACAUCCAGCUC | 14.2 nM | 16.5 nM | – | –
AAAAAAAAAACGCAGGAUAUCCAAAAAAAAACAUGAGGAUCACCCAUGUAAAAAAAAAAAAAAUGGGAGAAGGGUGAAAAAAAAAA | – | – | 114 nM | 51 nM
AAUUAACAUGAGGAUCACCCAUGUGAGGAUAUGGUAUUAUUUGGACAGUUAUGAUCUACCAGAAGGCACAUAUA | 39 nM | 65.1 nM | – | –
GCACUUACGUUAGGAUAUGGAUCGGAAAACGAUCCAGAAGGAAUAUGGGAACAUGAGGAUCACCCAUGUUCCUCAGACAAGUGC | – | – | 67.7 nM | 35.1 nM
AGUUGUUCAGGAUAUGAUGAAUAUUACAUGAGGAUCACCCAUGUAGAUCCUGAAUAUGAAUCAGAAGGGAAUAUUU | 15.3 nM | 32.5 nM | – | –
CUUGUUUAUGUGAGGAUAUACUGUUAGUAUAGUUUGUAGAAGGUACAUGAGGAUCACCCAUGUUUAUUACUCUU | 13.7 nM | 13.8 nM | – | –
UACAUUAACAUGAGGAUCACCCAUGUUGGCCAGUCUCUCACCAGAAGGCACGUAGAGUACAACAGUGAGGAUAUGGGUGACAUA | – | – | 139 nM | 86.1 nM
UGAUAACAUGUAGGAUAUCCAGCAUUGACCAUCGGAGAAGGACAUGAGGAUCACCCAUGUACCGAUACAAUGGGAUAACGCAAU | 15.4 nM | 18 nM | – | –
GAUUGACAUGAGGAUCACCCAUGUGAGGAUAUCGGCCGGACCUUGUUAGCUUCCAUCGCGAGAAGGCACAUAGG | 28.1 nM | 37.1 nM | – | –
GGGAUUAAGGCAGGAUAUCCGGGUUGGCCUCGACAUGAGGAUCACCCAUGUGGAGAAGGGCCGACUGCUCGAAAGGCGGUCAAG | 214 nM | 67.4 nM | – | –
GCAUGUCUUAAGGAUAUGCUUUGGCGUGAGCCGGCAGAAGGUAAGACAUGAGGAUCACCCAUGUUUUCCUAAAA | 20.5 nM | 140 nM | – | –
AAUUCACAUGAGGAUCACCCAUGUGAGGAUAUGGAUUCGCUGGCCGUAGCCAGUGGAUCCAGAAGGCGCAUGAU | 29.2 nM | 35.6 nM | – | –
ACAUGAGGAUCACCCAUGUAUACAUAGGAUAUUGGUGAUCAGGGAUGUUUUACAGGAUAUGUCUGCGAGAAGGAUGCAAGUUGU | – | – | 360 nM | 70.4 nM
AUACGGGCCCAGAAGGUGCCAGCGAGAGCUGCACAUGAGGAUCACCCAUGUUGUCGGUGACGACGCAAGGAUAUGGGCCCGUAU | – | – | 23.4 nM | 6.63 nM
